Screens (PubChem BioAssay)
Shown are actives, neighbours in structure and some others; about 2.3% of the full set was active somewhere.
PLC-beta3 inh: PLC-beta3 (human) inhibition, primary screen. Purified PLC-beta3, fluorogenic substrate, fluorescence. inhibition, % at 12.2 µM. 370,000 tested, 0.18% active. AID 720704; in the data active means inhibition above about 11%;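 further: 0% = median of compound wells on plate and 100% = full blocker control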
PLC-gamma1 inh: PLC-gamma1 (human) inhibition, primary screen | 370,000 tested, 0.84% active | inhibition, % at 12.2 µM | P19174 | purified PLC-gamma1, fluorogenic substrate, fluorescence; in the data active means inhibition above about 9.5%
ADAM10 inh: inhibitors of human ADAM10; 370,000 tested, 0.62% active; O14672; inhibition, % at 7 µM; AID 720582; recombinant ADAM10, EDANS/DABCYL FRET peptide cleavage, 3 h;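 active means inhibition above a per-campaign cutoff equal to the mean of compounds falling between control-based bounds plus 3 SD, cut at about 20% in these data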;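 further: 0% = DMSO wells while the 100% control is not disclosed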
DDE Tn6 FP inh: DD(E)-Tn6 binding inhibition, primary FP screen. AID 720509. inhibition, % at 8.3 µM. P02675. 370,000 tested, 0.21% active. Fibrin DD(E) TRITC-Tn6 fluorescence polarization displacement;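 active means inhibition above a per-campaign cutoff: mean of compounds within control limits plus 3 SD, cut at about 15% in these data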;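 further: 0% = median of all compound wells on the plate and 100% = blocking peptide control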
Target sequence (P02675 whole entry, looked up): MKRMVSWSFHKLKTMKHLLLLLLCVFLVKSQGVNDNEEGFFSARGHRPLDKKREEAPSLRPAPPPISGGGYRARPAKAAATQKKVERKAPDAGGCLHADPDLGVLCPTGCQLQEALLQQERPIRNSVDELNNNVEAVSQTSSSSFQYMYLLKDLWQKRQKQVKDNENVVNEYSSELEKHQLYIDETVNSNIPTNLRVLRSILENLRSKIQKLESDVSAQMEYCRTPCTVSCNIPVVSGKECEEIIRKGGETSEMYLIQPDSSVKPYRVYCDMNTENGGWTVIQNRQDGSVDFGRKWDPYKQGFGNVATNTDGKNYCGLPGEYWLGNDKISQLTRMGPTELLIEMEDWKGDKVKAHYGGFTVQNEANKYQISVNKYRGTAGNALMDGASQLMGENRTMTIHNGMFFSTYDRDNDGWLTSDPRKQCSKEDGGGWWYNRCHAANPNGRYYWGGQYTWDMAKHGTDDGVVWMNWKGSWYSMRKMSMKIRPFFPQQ
Tn7 DDE FP: disrupts Tn7 cyclic peptide binding to fibrin D-Dimer-E complex; P02675; FP displacement of FITC-Tn7 peptide from fibrin DD(E); 0% = median of compound wells per plate; inhibition, % at 8.3 µM; 370,000 tested, 0.13% active; AID 720508;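 active means inhibition above the mean of compounds falling within the control limits plus 3 SD of them, cut at about 14% in these data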;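 further: 0% = plate median of compound wells and 100% = 10 µM Aha-Tn7 peptide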
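Assay system: Fibrin-DD(E) protein isolated from polymerized human fibrin clots; read-out basis: percent inhibition; medium: Tris/NaCl/CaCl2 buffer, pH 7.8; signal: FP measurement; incubation: 10 min plus 3 h, room temperature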
ADAM17 inh: ADAM17 inhibition, QFRET primary screen. P78536. recombinant ADAM17, EDANS/DABCYL FRET peptide cleavage. inhibition, % at 6.95 µM. 370,000 tested, 0.83% active. AID 720648;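 active means inhibition above the mean of compounds lying between control limits plus 3 SD, set per campaign, cut at about 8.5% in these data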;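 further: 0% = DMSO-only wells as the low control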
ADAM10 ctr: inhibits human ADAM10 in ADAM17 exosite counter-screen; 2,900 tested, 47% active; shares compounds with ADAM17 inh; inhibition, % at 6.95 µM; recombinant ADAM10, EDANS/DABCYL FRET peptide cleavage, 3 h; AID 743256;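 active means mean inhibition over the triplicate runs exceeds the activity threshold set in the earlier primary screen, cut at about 20% in these data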;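 further: 0% = DMSO wells and 100% = marimastat wells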
ADAM17 confirm: confirmation of inhibitors of human ADAM17. shares compounds with ADAM17 inh. recombinant ADAM17, EDANS/DABCYL QFRET peptide cleavage. inhibition, % at 6.95 µM. 2,900 tested, 65% active. AID 743257;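 active means mean inhibition across replicates above the hit cutoff set in the primary screen, cut at about 8.5% in these data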;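 further: 0% = DMSO wells and 100% = marimastat wells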
An asterisk follows results filed as active; · = no result shown.

SMILES | PLC-beta3 inh | PLC-gamma1 inh | ADAM10 inh | DDE Tn6 FP inh | Tn7 DDE FP | ADAM17 inh | ADAM10 ctr | ADAM17 confirm
CC(C)(c1ccccc1)c1ccc(OCCn2cnc3ccccc3c2=O)cc1 | 0 | 1 | 16 | -1 | 1 | 9.6* | 27* | 15*
COc1ccc([C@@H]2C[C@@H](c3ccccc3)Oc3cc(C)cc(C)c32)cc1 | -2 | 2 | 1 | 3 | 2 | -3 | · | ·
O=C(CN1CCN(c2ccccc2F)CC1)Nc1ccccc1F | 2 | 4 | 0 | 5 | 4 | -4 | · | ·
Cc1ccc(N(CC(=O)Nc2ccccc2C(=O)NCc2ccco2)S(=O)(=O)c2ccccc2)cc1C | -17 | -9 | 4 | -5 | -8 | -6 | · | ·
COC(=O)[C@]12C[C@H](CC(=O)NCc3ccc(C)o3)C(=O)N(Cc3ccco3)C1=C[C@H](COCc1ccccc1)O[C@@H]2C | 4 | 5 | 8 | -1 | -3 | 3 | · | ·
O=C(CSc1nnc(-c2ccccc2)n1-c1ccc(Cl)cc1)NN=Cc1c[nH]c2ccccc12 | -1 | 0 | 20 | 3 | 1 | 11* | 29* | 12*
O=C(CSc1nc2ccc(Cl)cc2[nH]1)Nc1ccc2c(c1)CCC2 | 3 | 3 | 13 | -8 | -5 | 5 | · | ·
COc1ccc(Oc2ccc(/C=C/C(=O)c3ccc(O)cc3)cc2[N+](=O)[O-])cc1 | 1 | 3 | 16 | 5 | -2 | 9.6* | 38* | 22*
C=CCC[C@@H](Cc1ccc(F)cc1)C(=O)OC[C@H](C)NC(=O)[C@H](CC=C)CC(=O)N(CCO)Cc1ccccc1 | 1 | -1 | 4 | -11 | 7 | -1 | · | ·
O=C(CCCc1c[nH]c2ccccc12)Nc1ccc2ccccc2c1 | 2 | 0 | 8 | -3 | -1 | 10* | 1 | 4
COC(=O)C1CCN(C(=O)CN2CCC(C(=O)c3ccc(C)cc3)CC2)CC1 | -2 | -4 | -12 | 7 | 3 | -4 | · | ·
C[C@@H]1CC=C[C@H]2[C@H]1C(=O)N(Cc1ccccc1)[C@H]2c1ccc(-c2ccoc2)cc1F | -2 | 5 | 18 | -9 | -11 | 13* | 10 | 8
CC12CCC(C(=O)NC(c3ccccc3)c3ccccc3)(OC1=O)C2(C)C (centres undefined) | 6 | 2 | 12 | -10 | -5 | 9.1* | -5 | -1
COc1ccccc1C(=O)NCC(=O)NC(C)CCc1ccccc1 (centres undefined) | -5 | 0 | -7 | 0 | -2 | 9.2* | 3 | 5
CCO[C@@H]1OC(C(=O)NCc2ccccc2)=C[C@H](c2ccc(Br)cc2)[C@H]1CCCO | 2 | 3 | 12 | 4 | 0 | 3 | · | ·
O=C(CCn1nc(-c2ccccc2)c2ccccc2c1=O)N1CCN(c2ccccc2)CC1 | 1 | 6 | 12 | -6 | 11 | 10* | 6 | 8
C=CCNC(=O)CSc1nc2c(c(=O)[nH]1)CCCC2 | -1 | -2 | -6 | 9 | -4 | 3 | · | ·
Cc1nc(N2CCCCC2)c2c(C)c(C(=O)Nc3ccc4c(c3)OCCO4)sc2n1 | -177 | -13 | 11 | -3 | -3 | 9.6* | 16 | 11*
CCN1C(=O)[C@@H]2[C@@H](c3ccc(-c4cccc(Cl)c4)c(OC)c3)N3CCCC[C@@]3(C(=O)OC)[C@@H]2C1=O | 5 | 6 | 13 | -1 | -11 | 9.9* | 20* | 16*
C[C@H](CO)N1C[C@H](C)[C@@H](CN(C)Cc2ccc3c(c2)OCO3)Oc2cc(Br)ccc2S1(=O)=O | 1 | 0 | 12 | -3 | -1 | 8.9* | 25* | 14*
CCOc1ccc(-n2c(SCC(=O)Nc3cccc4ccccc34)nnc2-c2ccncc2)cc1 | -1 | -1 | -11 | 10 | -6 | -1 | · | ·
Cc1nnsc1NC(=O)OCc1ccc(Cl)cc1Cl | 8 | 8 | 12 | 0 | -4 | 10* | 6 | 1
Cc1cc(=O)n(Cc2ccc(OC(C)C)cc2)c(=S)[nH]1 | -3 | 6 | 7 | 0 | -6 | 10* | 14 | 9.9*
COc1ccccc1C=NNC(=O)CSc1nc2ccccc2n1Cc1ccc(Cl)cc1 | 2 | 1 | 13 | 0 | 5 | 7 | · | ·
COCCCNC(=O)C1CCN(S(=O)(=O)c2ccc3[nH]c(=O)oc3c2)CC1 | 4 | 6 | 8 | -3 | 1 | -2 | · | ·
SMILES | PLC-beta3 inh | PLC-gamma1 inh | ADAM10 inh | DDE Tn6 FP inh | Tn7 DDE FP | ADAM17 inh | ADAM10 ctr | ADAM17 confirm
COc1ccc(CCC(=O)N2CCN(S(=O)(=O)c3ccc(C)cc3)CC2)cc1 | -3 | 2 | -9 | 3 | 8 | -3 | · | ·
O=C(C1CC1)N1CCc2cc(Br)c(S(=O)(=O)NCCCN3CCCCC3)cc21 | -3 | 2 | -1 | -2 | -5 | -2 | · | ·
CCn1c(=O)[nH]n(C/C(C)=C\c2c[n+](Cc3ccc4c(c3)OCO4)c(N)[nH]2)c1=O | -149 | -1 | -10 | 2 | 2 | -6 | · | ·
O=C(C1=C[C@@H](C2CCCCC2)C[C@@H](OCc2ccc(CO)cc2)O1)N1CCN(Cc2ccc3c(c2)OCO3)CC1 | 9 | 6 | 18 | -2 | -12 | 10* | 27* | 18*
CC(=O)N1c2ccc(C)cc2Sc2c1ccc1ccccc21 | 7 | 8 | 18 | -6 | -9 | 12* | 16 | 9.0*
CSc1cccc(NC(=O)CN(c2ccc(C)cc2C)S(C)(=O)=O)c1 | -3 | 2 | 12 | -7 | -6 | 8 | · | ·
COc1ccc(CNc2oc(COc3ccc(Cl)cc3)nc2C#N)cc1 | -10 | -4 | 18 | -5 | -3 | 11* | 31* | 16*
COCCN=C1S/C(=C\c2cc(C)n(-c3ccc(F)cc3F)c2C)C(=O)N1C | -18 | -6 | -19 | -1 | -2 | -6 | · | ·
O=C(NCCc1ccccc1F)c1[nH]c(C(F)(F)F)nc1-c1ccccc1 | 0 | 1 | -2 | -2 | -2 | -1 | · | ·
CCOc1cccc(C(c2c(C)n(C)n(-c3ccccc3)c2=O)c2c(C)n(C)n(-c3ccccc3)c2=O)c1OC | -2 | 3 | 3 | -8 | 0 | -2 | · | ·
CNC(=S)NCCN1CCOCC1 | 0 | -1 | -11 | -1 | -6 | -3 | · | ·
O=C(CCCC(=O)OCC(=O)c1cccs1)Nc1ccc(Oc2ccccc2)cc1 | 0 | 0 | 9 | 8 | 2 | 8.9* | 10 | 5
C=CCOC(=O)C1=C[C@@H](c2coc3ccccc3c2=O)C[C@@H](OCc2ccc(CO)cc2)O1 | -2 | 1 | 7 | 3 | -1 | 15* | 26* | 10*
